Assay results as given in ChEMBL document CHEMBL4196054, “Facile synthesis of 1,2-dione-containing abietane analogues for the generation of human carboxylesterase inhibitors” (Eur J Med Chem, 2018).

Tests used:
Liver carboxylesterase 1 = target: T1, Liver carboxylesterase 1 (Homo sapiens, UniProt P23141); assay: Inhibition of human liver carboxylesterase 1 using o-nitrophenyl acetate as substrate
T1 sequence (P23141 whole entry): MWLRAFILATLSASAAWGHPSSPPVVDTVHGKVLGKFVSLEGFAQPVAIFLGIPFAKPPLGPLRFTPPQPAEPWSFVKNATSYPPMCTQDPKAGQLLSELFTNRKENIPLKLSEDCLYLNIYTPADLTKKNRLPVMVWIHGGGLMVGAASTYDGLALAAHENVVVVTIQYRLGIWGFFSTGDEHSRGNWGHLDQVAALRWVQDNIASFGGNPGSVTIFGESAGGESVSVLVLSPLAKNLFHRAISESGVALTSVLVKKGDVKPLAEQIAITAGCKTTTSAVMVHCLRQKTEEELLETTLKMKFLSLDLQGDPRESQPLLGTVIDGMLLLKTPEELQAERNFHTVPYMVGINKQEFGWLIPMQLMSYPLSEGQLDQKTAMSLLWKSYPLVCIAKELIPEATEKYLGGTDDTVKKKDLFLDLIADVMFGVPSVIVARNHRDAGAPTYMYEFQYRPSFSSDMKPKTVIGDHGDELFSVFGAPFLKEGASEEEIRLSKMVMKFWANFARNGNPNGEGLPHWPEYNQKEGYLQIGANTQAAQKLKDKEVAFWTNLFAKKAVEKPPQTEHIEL
How it was run: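 Chromatographically pure human hCE1 in 50mM Hepes pH7.4 with 3mM o-nitrophenyl acetate. Inhibitor in DMSO, at least 8 concentrations, triplicates, compared against DMSO-only controls. Reaction started by enzyme addition. Data fitted to a multifactorial equation, the best inhibition model chosen by Akaike's information criterion, and Ki taken from the curve fits.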

[1] = Inhibition of human intestinal carboxylesterase using o-nitrophenyl acetate as substrate
How it was run: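 Purified human intestinal CE (hiCE), chromatographically pure. Read in 96-well format with 3mM o-nitrophenyl acetate in 50mM Hepes, pH7.4. Inhibitors were added in DMSO and the reaction was started by adding enzyme. At least 8 inhibitor concentrations were run in triplicate against DMSO-only controls. Data were fitted to a multifactorial equation, the best model was chosen by Akaike's information criteria, and Ki was taken from the curve fits.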

Homo sapiens [2] = species on record: Homo sapiens; assay: Selectivity index, ratio of Ki for human liver carboxylesterase 1 to Ki for human intestinal carboxylesterase
[3] = target: Acetylcholinesterase (Homo sapiens) (UniProt P22303); assay: Inhibition of human AChE using acetylthiocholine as substrate at 5 uM by spectrophotometric analysis
Chain of Acetylcholinesterase (Homo sapiens) (P22303 whole entry): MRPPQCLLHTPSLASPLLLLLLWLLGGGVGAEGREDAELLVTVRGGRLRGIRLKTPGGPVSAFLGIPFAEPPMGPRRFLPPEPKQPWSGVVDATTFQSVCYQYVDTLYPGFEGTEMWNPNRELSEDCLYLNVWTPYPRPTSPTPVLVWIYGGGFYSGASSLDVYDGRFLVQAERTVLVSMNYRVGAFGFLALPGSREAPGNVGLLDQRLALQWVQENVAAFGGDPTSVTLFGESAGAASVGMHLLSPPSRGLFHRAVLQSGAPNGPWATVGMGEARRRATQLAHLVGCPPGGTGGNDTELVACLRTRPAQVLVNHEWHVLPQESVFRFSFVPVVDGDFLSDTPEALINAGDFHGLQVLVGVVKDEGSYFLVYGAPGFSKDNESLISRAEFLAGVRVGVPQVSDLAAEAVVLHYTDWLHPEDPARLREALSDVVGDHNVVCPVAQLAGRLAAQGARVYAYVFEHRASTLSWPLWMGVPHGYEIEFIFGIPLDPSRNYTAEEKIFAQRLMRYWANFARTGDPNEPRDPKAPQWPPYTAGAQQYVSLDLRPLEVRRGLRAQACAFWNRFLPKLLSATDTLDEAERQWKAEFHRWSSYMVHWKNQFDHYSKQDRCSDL
How it was run: (§1)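 Run like the carboxylesterase assay in 50mM Hepes pH7.4 with DMSO-dissolved inhibitor, reaction started by enzyme addition. Substrate is acetylthiocholine (AChE) or butyrylthiocholine (BChE). Inhibitor tested at a single 5µM concentration.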

[4] = target: Cholinesterase (Homo sapiens) (UniProt P06276); assay: Inhibition of human BChE using butyrylthiocholine as substrate at 5 uM by spectrophotometric analysis; how it was run: as §1
Chain of Cholinesterase (Homo sapiens) (P06276 whole entry): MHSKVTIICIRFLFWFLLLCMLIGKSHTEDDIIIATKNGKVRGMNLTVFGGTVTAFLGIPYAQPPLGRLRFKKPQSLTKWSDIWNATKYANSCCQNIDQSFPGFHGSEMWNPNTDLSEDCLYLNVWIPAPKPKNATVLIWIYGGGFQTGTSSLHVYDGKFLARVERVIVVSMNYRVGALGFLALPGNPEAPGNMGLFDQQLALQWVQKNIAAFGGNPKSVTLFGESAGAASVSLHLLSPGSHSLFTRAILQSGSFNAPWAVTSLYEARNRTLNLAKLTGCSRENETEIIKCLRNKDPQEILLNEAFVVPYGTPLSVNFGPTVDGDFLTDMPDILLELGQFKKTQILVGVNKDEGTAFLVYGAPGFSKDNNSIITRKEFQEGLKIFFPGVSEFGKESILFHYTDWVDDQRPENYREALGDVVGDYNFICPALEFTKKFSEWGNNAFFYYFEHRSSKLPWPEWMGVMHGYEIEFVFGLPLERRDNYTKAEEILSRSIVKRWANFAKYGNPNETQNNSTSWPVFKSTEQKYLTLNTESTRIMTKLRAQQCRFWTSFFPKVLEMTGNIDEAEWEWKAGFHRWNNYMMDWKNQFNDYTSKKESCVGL

[5] = target: T2, liver carboxylesterase 1 (CES1) (Homo sapiens, UniProt P23141); assay: Potency index, ratio of miltirone Ki to compound Ki for inhibition of human liver carboxylesterase 1; settings: read-out: Ratio Ki
T2 sequence (P23141 whole entry): T1 sequence (P23141 whole entry)

Homo sapiens [6] = species on record: Homo sapiens; assay: Potency index, ratio of miltirone Ki to compound Ki for inhibition of human intestinal carboxylesterase

SMILES: O=C1C=Cc2ccc3c(c2C1=O)CCCC3
- Ki (Liver carboxylesterase 1): 131 nM
- Ki [1]: 2180 nM
- Ratio Ki (Homo sapiens [2]): 0.06
- inhibition [3]: 0%
- inhibition [4]: 54%

SMILES: CC1=Cc2ccc3c(c2C(=O)C1=O)CC(C)(C)CC3
- Ki (Liver carboxylesterase 1): 2420 nM
- Ki [1]: 87.9 nM
- Ratio Ki (Homo sapiens [2]): 27.6
- inhibition [3]: 0%
- inhibition [4]: 1%

SMILES: O=C1C=C(F)c2ccc3c(c2C1=O)CCCC3
- Ki (Liver carboxylesterase 1): 25.9 nM
- Ki [1]: 171 nM
- Ratio Ki (Homo sapiens [2]): 0.15
- inhibition [3]: 4%
- inhibition [4]: 33%

SMILES: CC(C)C1=Cc2ccc3c(c2C(=O)C1=O)CCCC3
- Ki (Liver carboxylesterase 1): 1050 nM
- Ki [1]: 111 nM
- inhibition [3]: 16%
- inhibition [4]: 1%

SMILES: CC1=CC(=O)C(=O)c2c1ccc1c2CCCC1
- Ki (Liver carboxylesterase 1): 25.1 nM
- Ki [1]: ≥ 10000 nM
- inhibition [3]: 13%
- inhibition [4]: 30%

SMILES: CC1=Cc2ccc3c(c2C(=O)C1=O)CCOC3
- Ki (Liver carboxylesterase 1): ≥ 10000 nM
- Ki [1]: ≥ 10000 nM
- inhibition [3]: 27%
- inhibition [4]: 0%

SMILES: O=C1C(=O)c2c(ccc3c2CCCC3)C=C1F
- Ki (Liver carboxylesterase 1): 12.2 nM
- Ki [1]: 112 nM
- Ratio Ki (Homo sapiens [2]): 0.11
- inhibition [3]: 16%
- inhibition [4]: 62%
- selectivity ratio [5]: 210

SMILES: CC(C)C1=Cc2ccc3c(c2C(=O)C1=O)CC(C)(C)CC3
- Ki (Liver carboxylesterase 1): 1870 nM
- Ki [1]: 31.2 nM
- Ratio Ki (Homo sapiens [2]): 60
- inhibition [3]: 20%
- inhibition [4]: 4%

SMILES: O=C1C=Cc2ccc3ccccc3c2C1=O
- Ki (Liver carboxylesterase 1): 942 nM
- Ki [1]: ≥ 10000 nM
- Ratio Ki (Homo sapiens [2]): < 0.06
- inhibition [3]: 16%
- inhibition [4]: 13%

SMILES: CC1=Cc2ccc3c(c2C(=O)C1=O)CCCC3
- Ki (Liver carboxylesterase 1): 1220 nM
- Ki [1]: 423 nM
- Ratio Ki (Homo sapiens [2]): 2.9
- inhibition [3]: 5%
- inhibition [4]: 4%

SMILES: O=C1C(=O)c2c(ccc3ccccc23)C=C1F
- Ki (Liver carboxylesterase 1): 48.7 nM
- Ki [1]: 51.3 nM
- Ratio Ki (Homo sapiens [2]): 0.48
- inhibition [3]: 8%
- inhibition [4]: 3%

SMILES: CC1=Cc2ccc3c(c2C(=O)C1=O)CCC(C)(C)C3
- Ki (Liver carboxylesterase 1): 495 nM
- Ki [1]: 182 nM
- Ratio Ki (Homo sapiens [2]): 2.7
- inhibition [3]: 1%
- inhibition [4]: 2%

SMILES: CC(C)C1=Cc2ccc3c(c2C(=O)C1=O)CCCC3(C)C [MILTIRONE]
- inhibition [3]: 22%
- inhibition [4]: 6%

SMILES: CC1(C)CCc2ccc3c(c2C1)C(=O)C(=O)C=C3
- Ki (Liver carboxylesterase 1): 31.9 nM
- Ki [1]: 341 nM
- Ratio Ki (Homo sapiens [2]): 0.09
- inhibition [3]: 2%
- inhibition [4]: 13%

SMILES: CC1(C)CCc2ccc3c(c2C1)C(=O)C(=O)C=C3F
- Ki (Liver carboxylesterase 1): 14.4 nM
- Ki [1]: 386 nM
- Ratio Ki (Homo sapiens [2]): 0.04
- inhibition [3]: 10%
- inhibition [4]: 15%
- selectivity ratio [5]: 175

SMILES: COC1=Cc2ccc3c(c2C(=O)C1=O)CC(C)(C)CC3
- Ki (Liver carboxylesterase 1): 42.5 nM
- Ki [1]: 159 nM
- Ratio Ki (Homo sapiens [2]): 0.3
- inhibition [3]: 2%
- inhibition [4]: 1%

SMILES: CC1(C)CCc2ccc3c(c2C1)C(=O)C(=O)C(F)=C3
- Ki (Liver carboxylesterase 1): 42 nM
- Ki [1]: 14.6 nM
- Ratio Ki (Homo sapiens [2]): 2.9
- inhibition [3]: 3%
- inhibition [4]: 23%
- Ratio Ki (Homo sapiens [6]): 3

SMILES: CC(C)C1=Cc2ccc3c(c2C(=O)C1=O)CCC(C)(C)C3
- Ki (Liver carboxylesterase 1): 4200 nM
- Ki [1]: 70.7 nM
- Ratio Ki (Homo sapiens [2]): 59.5
- inhibition [3]: 30%
- inhibition [4]: 3%

SMILES: CC1(C)CCc2ccc3c(c2C1)C(=O)C(=O)C(F)=C3F
- Ki (Liver carboxylesterase 1): 102 nM
- Ki [1]: 43.3 nM
- Ratio Ki (Homo sapiens [2]): 2.3
- inhibition [3]: 4%
- inhibition [4]: 1%
